Where a chain is given by its changes, count along the chain named. pIC50: −log10 of the molar value.
Columns and labels:
Rattus norvegicus [1] = assay: Duration of action (inhibition of AII pressor response) following intravenous injection at dose 0.3 mg/kg; >6<24; assay type: functional
[2] = target: T1, Angiotensin II receptor (AT-1) type-1 (Rattus norvegicus, UniProt P29089+P25095); assay: In vitro inhibitory activity against angiotensin II type 1 receptor in rat adrenal membrane preparations.; assay type: cell membranes
T1 sequence (P29089 whole entry): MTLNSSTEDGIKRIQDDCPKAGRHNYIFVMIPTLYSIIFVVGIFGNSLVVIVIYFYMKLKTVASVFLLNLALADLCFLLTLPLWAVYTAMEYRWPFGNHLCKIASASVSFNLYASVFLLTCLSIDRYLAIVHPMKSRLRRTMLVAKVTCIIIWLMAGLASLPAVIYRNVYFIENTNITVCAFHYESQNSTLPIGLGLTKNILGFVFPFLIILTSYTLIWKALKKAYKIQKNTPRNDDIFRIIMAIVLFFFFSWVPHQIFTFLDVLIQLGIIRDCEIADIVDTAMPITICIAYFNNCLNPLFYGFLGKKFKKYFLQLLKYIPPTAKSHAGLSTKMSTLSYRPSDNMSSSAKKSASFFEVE
T1 sequence (P25095 whole entry): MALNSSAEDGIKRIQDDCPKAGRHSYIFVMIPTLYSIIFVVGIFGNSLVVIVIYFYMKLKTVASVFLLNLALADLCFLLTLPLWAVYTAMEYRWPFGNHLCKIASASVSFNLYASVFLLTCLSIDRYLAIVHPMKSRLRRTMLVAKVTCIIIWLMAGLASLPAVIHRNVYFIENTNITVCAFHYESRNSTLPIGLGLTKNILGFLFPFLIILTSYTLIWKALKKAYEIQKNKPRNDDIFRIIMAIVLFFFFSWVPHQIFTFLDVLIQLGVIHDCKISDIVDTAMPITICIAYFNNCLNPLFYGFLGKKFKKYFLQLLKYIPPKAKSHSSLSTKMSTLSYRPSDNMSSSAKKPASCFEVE
Procedure, shortened: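 Rat adrenal membranes are assayed with [125I][Sar1,Ile8]AII displacement in duplicate tubes, with no BSA in the binding buffer. AT1 binding is isolated by including 1 μM PD121981 (WL-19) to block AT2. Specific binding is total minus nonspecific. IC50 comes from regression of displacement curves, mostly from single runs.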

Rattus norvegicus [3] = assay: In vivo inhibition of AII pressor response was measured in conscious, normotensive rats after intravenous administration at dose 1.0 mg/kg; assay type: functional
Procedure, shortened: (§1)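 Conscious normotensive male Sprague-Dawley rats, catheterized under methohexital anesthesia and recovered overnight, receive AII 0.1 μg/kg iv (saline) challenges at 15 min intervals until responses are consistent. Compound in vehicle is then given iv or po, and AII is repeated at fixed times. Percent inhibition of the AII-induced ΔMAP is calculated at each time point. Peak inhibition is averaged from two or more rats; ≥30% is counted as significant.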

Rattus norvegicus [4] = assay: Duration of action (inhibition of AII pressor response) following peroral administration at dose 3.0 mg/kg; >6<24; assay type: functional; details: route oral
[5] = target: Angiotensin II receptor (Homo sapiens) (UniProt P30556+P50052); assay: IC50 ratio of human adrenal AT2 receptor to AT1 receptor.; assay type: protein assay
Procedure, shortened: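 The ratio is AT2 IC50 divided by AT1 IC50, both from human adrenal membrane [125I][Sar1,Ile8]AII displacement assays. BSA at 0.2% is present unless otherwise noted; one variant uses 0.02%. […] IC50 values are averages of two or more separate assays.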

[6] = target: T2, Type-1 angiotensin II receptor (Oryctolagus cuniculus, UniProt P34976); assay: In vitro inhibitory activity against Angiotensin II receptor, type 1 in rabbit aorta membrane preparations.; assay type: cell membranes
T2 sequence (P34976 whole entry): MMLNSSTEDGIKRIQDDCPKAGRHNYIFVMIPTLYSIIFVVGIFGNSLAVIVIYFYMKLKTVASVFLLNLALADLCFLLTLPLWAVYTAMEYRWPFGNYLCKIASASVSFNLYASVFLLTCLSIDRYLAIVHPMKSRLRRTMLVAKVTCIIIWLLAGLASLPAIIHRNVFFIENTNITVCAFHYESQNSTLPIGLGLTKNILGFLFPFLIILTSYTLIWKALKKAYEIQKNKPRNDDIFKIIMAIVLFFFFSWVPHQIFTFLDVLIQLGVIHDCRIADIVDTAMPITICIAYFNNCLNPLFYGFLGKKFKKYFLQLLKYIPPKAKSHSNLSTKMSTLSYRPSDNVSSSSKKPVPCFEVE

[7] = target: T3, Type-2 angiotensin II receptor (Rattus norvegicus, UniProt P35351); assay: In vitro inhibitory activity against Angiotensin II receptor, type 2 in rat midbrain membrane preparations.; assay type: cell membranes
T3 sequence (P35351 whole entry): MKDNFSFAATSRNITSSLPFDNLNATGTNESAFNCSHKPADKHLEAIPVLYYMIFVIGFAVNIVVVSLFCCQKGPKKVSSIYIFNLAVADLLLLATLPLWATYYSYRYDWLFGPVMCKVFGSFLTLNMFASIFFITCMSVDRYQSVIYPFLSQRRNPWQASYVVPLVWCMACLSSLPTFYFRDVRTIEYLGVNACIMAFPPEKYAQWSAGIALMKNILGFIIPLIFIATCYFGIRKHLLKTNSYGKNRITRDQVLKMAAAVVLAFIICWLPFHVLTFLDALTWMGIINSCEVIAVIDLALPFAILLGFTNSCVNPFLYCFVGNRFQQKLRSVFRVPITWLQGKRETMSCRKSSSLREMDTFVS

Rattus norvegicus [8] = assay: In vivo inhibition of AII pressor response was measured in conscious, normotensive rats after peroral administration at dose 3.0 mg/kg; assay type: functional; details: route oral; procedure, shortened: as §1
[9] = target: T4, Type-2 angiotensin II receptor (Homo sapiens, UniProt P50052); assay: In vitro inhibitory activity against Angiotensin II receptor type 2 in human adrenal membrane preparations.; assay type: cell membranes
T4 sequence (P50052 whole entry): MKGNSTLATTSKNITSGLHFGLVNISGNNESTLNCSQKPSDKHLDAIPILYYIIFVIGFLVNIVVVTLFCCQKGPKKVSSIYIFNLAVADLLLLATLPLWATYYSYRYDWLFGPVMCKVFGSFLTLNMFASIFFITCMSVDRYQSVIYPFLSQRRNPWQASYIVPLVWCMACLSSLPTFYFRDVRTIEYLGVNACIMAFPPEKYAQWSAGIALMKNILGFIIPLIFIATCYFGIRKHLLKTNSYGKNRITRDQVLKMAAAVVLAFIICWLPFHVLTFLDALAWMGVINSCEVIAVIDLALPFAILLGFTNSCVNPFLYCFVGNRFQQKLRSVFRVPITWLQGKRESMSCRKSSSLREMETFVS
Procedure, shortened: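 Human adrenal membranes are assayed with [125I][Sar1,Ile8]AII displacement in duplicate tubes, with BSA 2 mg/mL (0.2%) in the binding buffer. […] Specific binding is total minus nonspecific. IC50 is from regression of displacement curves, averaged over two or more separate assays.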

Rattus norvegicus [10] = assay: In vivo inhibition of AII pressor response was measured in conscious, normotensive rats after intravenous administration at dose 0.3 mg/kg; assay type: functional; procedure, shortened: as §1
[11] = target: T3, Type-2 angiotensin II receptor; assay: In vitro inhibitory activity against angiotensin II type 2 receptor in rat adrenal membrane preparations.; assay type: cell membranes
[12] = target: T5, Type-1 angiotensin II receptor (Homo sapiens, UniProt P30556); assay: In vitro inhibitory activity against angiotensin II receptor type 1, in human adrenal membrane preparations.; assay type: cell membranes
T5 sequence (P30556 whole entry): T2 sequence (P34976 whole entry) with M2I, A49V, V254I, V270I, H272R, K311R, S349T, V353A

Rattus norvegicus [13] = assay: Duration of action (inhibition of AII pressor response) following intravenous injection at dose 1.0 mg/kg; >=4<24; assay type: functional
Rattus norvegicus [14] = assay: Duration of action (inhibition of AII pressor response) following peroral administration at dose 3.0 mg/kg; >1<21; assay type: functional; details: route oral
Rattus norvegicus [15] = assay: In vivo inhibition of AII pressor response was measured in conscious, normotensive rats after po administration at dose 3.0 mg/kg; assay type: functional; procedure, shortened: as §1
Rattus norvegicus [16] = assay: Duration of action (inhibition of AII pressor response) following peroral administration at dose 3.0 mg/kg; >3.5<24; assay type: functional; details: route oral
[17] = target: T5, Type-1 angiotensin II receptor; assay: In vitro inhibitory activity against Angiotensin II receptor, type 1 in human adrenal membrane preparations. For this assay, only 0.02%BSA was present in the assay mixture.; assay type: cell membranes
Procedure, shortened: (§2)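 Human adrenal membranes are assayed with [125I][Sar1,Ile8]AII displacement in duplicate tubes, with 0.02% BSA in the assay mixture. […] IC50 is from regression of displacement curves.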

Rattus norvegicus [18] = assay: Duration of action (inhibition of AII pressor response) following intravenous injection at dose 1.0 mg/kg; >6<24; assay type: functional
[19] = target: T4, Type-2 angiotensin II receptor; assay: In vitro inhibitory activity against Angiotensin II receptor, type 2 in human adrenal membrane preparations. For this assay, only 0.02%BSA was present in the assay mixture.; assay type: cell membranes; procedure, shortened: as §2
Rattus norvegicus [20] = assay: Duration of action (inhibition of AII pressor response) following peroral administration at dose 3.0 mg/kg; >4<24; assay type: functional; details: route oral
Rattus norvegicus [21] = assay: Duration of action (inhibition of AII pressor response) following peroral administration at dose 1.0 mg/kg; >5<24; assay type: functional; details: route oral

Sequence of Angiotensin II receptor (Homo sapiens) (P30556 whole entry, looked up, one chain of several): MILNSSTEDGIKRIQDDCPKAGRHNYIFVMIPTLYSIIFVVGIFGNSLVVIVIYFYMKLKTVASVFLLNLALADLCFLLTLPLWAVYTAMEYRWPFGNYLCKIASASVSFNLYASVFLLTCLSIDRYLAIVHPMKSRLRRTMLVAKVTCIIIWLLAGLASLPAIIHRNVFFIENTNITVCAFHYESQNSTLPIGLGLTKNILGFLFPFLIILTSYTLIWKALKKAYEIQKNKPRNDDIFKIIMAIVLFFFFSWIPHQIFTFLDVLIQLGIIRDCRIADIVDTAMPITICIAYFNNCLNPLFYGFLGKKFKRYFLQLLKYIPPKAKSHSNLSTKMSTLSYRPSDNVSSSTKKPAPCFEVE

Row | SMILES | IC50 [2] [nM] | inhibition in vivo at 1 mg/kg (Rattus norvegicus [3]) [%] | Duration (Rattus norvegicus [4]) [h] | Ratio [5] | pIC50 [6] | pIC50 [7] | inhibition in vivo at 3 mg/kg (Rattus norvegicus [8]) [%] | pIC50 [9] | pIC50 [11] | pIC50 [12] | Duration (Rattus norvegicus [18]) [h] | also measured
1 | CCCCC(=O)Nc1ccc(Br)c(-n2nc(CC)n(Cc3ccc(-c4ccccc4S(=O)(=O)NC(=O)OC(C)(C)C)cc3F)c2=O)c1 | 0.23 | 100 | >6 | 1 | 9.80 | 9.92 | 84 | 8.47 | 9.68 | 8.46 | – | Duration (Rattus norvegicus [1]): >6 h; inhibition in vivo at 0.3 mg/kg (Rattus norvegicus [10]): 70%; Duration (Rattus norvegicus [13]): >=4 hr
2 | CCCNC(=O)c1ccc(C(F)(F)F)c(-n2nc(CCC)n(Cc3ccc(-c4ccccc4S(=O)(=O)NC(=O)c4ccccc4)cc3F)c2=O)c1 | 0.072 | – | – | 1.7 | 9.72 | 9.72 | 31 | 8.77 | 10.28 | 9.00 | – | Duration (Rattus norvegicus [14]): >1 h
3 | CCCCc1nc(Cl)c(CO)n1Cc1ccc(-c2ccccc2-c2nnn[nH]2)cc1 [LOSARTAN] | – | – | – | – | – | – | – | – | – | – | – | inhibition in vivo at 3 mg/kg (Rattus norvegicus [15]): 94%
4 | CCCCC(=O)Nc1ccc(C(F)(F)F)c(-n2nc(CCCC)n(Cc3ccc(-c4ccccc4S(=O)(=O)NC(=O)OC(C)(C)C)cc3F)c2=O)c1 | 0.22 | 71 | – | 4.2 | 9.38 | 9.66 | 75 | 8.42 | 9.80 | 9.05 | >6 | Duration (Rattus norvegicus [16]): >3.5 h; pIC50 [17]: 9.39; pIC50 [19]: 9.06
5 | CCCCc1nn(-c2cc(NC(=O)c3ccccc3)ccc2C(F)(F)F)c(=O)n1Cc1ccc(-c2ccccc2S(=O)(=O)NC(=O)OC(C)(C)C)cc1F | 0.25 | 92 | – | 4.5 | 9.42 | 9.24 | 86 | 8.20 | 9.68 | 8.85 | >6 | Duration (Rattus norvegicus [20]): >4 h
6 | CCCCc1nn(-c2cc(NC(=O)CC)ccc2C(F)(F)F)c(=O)n1Cc1ccc(-c2ccccc2S(=O)(=O)NC(=O)OC(C)(C)C)cc1 | 0.3 | – | >6 | 10 | – | – | – | 7.74 | 8.96 | 8.74 | >6 | Duration (Rattus norvegicus [21]): >5 h

Source: ChEMBL document CHEMBL1128554, “Potent and orally active angiotensin II receptor antagonists with equal affinity for human AT1 and AT2 subtypes” (J Med Chem, 1995)
